Screening results: PubChem BioAssay, several laboratories
A selection: hits, their analogues and other compounds. The true share with any hit is near 3.7%.
14-3-3 Bad PPI: disrupts binding of bovine 14-3-3 zeta to phospho-Bad peptide; TR-FRET 14-3-3zeta/Dy647-pBad peptide displacement, 1 h; 0.71% of 220,000 active; inhibition, % at 21.7 µM; P63103;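 active = inhibition above about 70%, limit read from the data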;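 also: 0% = full 14-3-3 plus peptide FRET controls and 100% = background without 14-3-3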
Target sequence (P63103 whole entry, looked up): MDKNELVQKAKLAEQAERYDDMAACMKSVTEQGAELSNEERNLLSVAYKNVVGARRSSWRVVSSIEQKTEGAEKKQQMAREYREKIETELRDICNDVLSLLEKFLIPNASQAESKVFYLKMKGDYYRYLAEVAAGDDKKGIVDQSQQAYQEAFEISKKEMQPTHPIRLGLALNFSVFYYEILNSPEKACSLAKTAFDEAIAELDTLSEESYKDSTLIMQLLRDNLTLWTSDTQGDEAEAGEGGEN
eIF4E 4G PPI: eIF4E/eIF4G interaction inhibition in translation initiation. P63073+Q04637. TR-FRET eIF4E-eIF4GI(517-606) binding, 2 h. inhibition, % at 21.7 µM. 0.37% of 220,000 active. AID 782;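 also: 0% = full FRET control wells and 100% = background wells lacking eIF4GI fragment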
NCF1 inh: p47phox (human) inhibition; p47phox/p22phox peptide binding, fluorescence polarization, 2 h; P14598; 0.53% of 220,000 active; AID 1274; inhibition, % at 24.7 µM;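 also: 0% = p47phox with labelled peptide and 100% = labelled peptide alone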
RBBP9 inhibitor: human RBBP9 hydrolase inhibition; AID 1515; inhibition, % at 7.94 µM; recombinant RBBP9, FP-Rh probe fluorescence polarization; 0.2% of 220,000 active; O75884;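 active = inhibition above the campaign mean of all tested compounds plus 3 SD, cut at about 14% in these data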;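 also: plate controls were DMSO wells with RBBP9 for no effect and wells lacking RBBP9 protein for full effect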
Target sequence (O75884 whole entry, looked up): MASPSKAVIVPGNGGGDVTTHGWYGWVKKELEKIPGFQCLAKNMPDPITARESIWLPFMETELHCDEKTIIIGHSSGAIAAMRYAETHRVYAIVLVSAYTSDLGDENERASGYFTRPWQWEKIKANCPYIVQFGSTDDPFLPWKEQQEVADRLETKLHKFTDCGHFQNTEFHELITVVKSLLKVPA
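Test system – recombinant human RBBP9 · Input – RBBP9 2.5 µM in dispensing solution, pre-mixing · Medium – Tris buffer pH 8.0, NaCl, Pluronic · Schedule – preincubation 30 min plus labeling 45 min at 25 °C · Measured by – fluorescence polarization · Measure – % inhibition · Controls – DMSO and no-protein wells · Replicates – one well per compound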
EBV gp42 inh: blocks Epstein-Barr virus glycoprotein 42 binding | Q1HVG2 | Fluorescence polarization binding assay, mP read-out | inhibition, % (tested at 21.74 µM) | 0.42% of 220,000 active; in the data active = inhibition above about 50%
Target sequence (Q1HVG2 whole entry, looked up): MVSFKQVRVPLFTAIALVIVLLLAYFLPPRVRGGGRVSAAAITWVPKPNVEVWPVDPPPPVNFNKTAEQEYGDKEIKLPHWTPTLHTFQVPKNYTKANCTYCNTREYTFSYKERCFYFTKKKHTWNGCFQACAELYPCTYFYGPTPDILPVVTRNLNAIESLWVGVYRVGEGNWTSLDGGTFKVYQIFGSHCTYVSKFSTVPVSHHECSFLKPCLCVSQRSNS
WT yeast gro inh: growth inhibition of WT yeast, mitochondrial fusion screen. mitochondrial fusion phenotypic screen, WT strain. inhibition, % at 10 µM. 2.1% of 190,000 active. AID 1362; in the data active = inhibition above about 58%; tested in S. cerevisiae
An asterisk follows results filed as active; nt = no result shown; [ ] = dose if it differs, or a comment.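 The calls were made as follows, unless noted: active = inhibition above about 30% (limit read from the data); inactive = the rest.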

SMILES | 14-3-3 Bad PPI | eIF4E 4G PPI | NCF1 inh | RBBP9 inhibitor | EBV gp42 inh | WT yeast gro inh
Cc1ccc(N2C(SCC(=O)O)=NC(=Nc3cccc(C)c3)C23CCCC3)cc1 | -13.4 | 0.7 | -1.4 | 1.8 | -37.3 | -11.3
C=CCC1(Cl)C(=O)C(Cl)=C(N2CCN(C)CC2)C1(OC)OC (configuration not stated) | -1.1 | -3.2 | -12.2 | -7.2 | -6.7 | nt
COC(=O)c1[nH]c(C)c(/C(O)=C2\C(=O)C(=O)N(CCN3CCOCC3)C2c2ccc(C)o2)c1C (configuration not stated) | -0.4 | -0.8 | -3.2 | -10.7 | -9.2 | nt
Cc1ccc(O)c(-c2cc(-c3ccccc3F)[nH]n2)c1 | -0.1 | -0.4 | -7.4 | -10.5 | -1.4 | nt
S=C(NCC1CCCO1)N1CCN(c2nc(-c3ccc(Cl)cc3)cs2)CC1 (configuration not stated) | -15.3 | -3.9 | -30.6 | 2.5 | -19.6 | 67.1*
c1ccc(-n2nnc3cnccc32)cc1 | -2.1 | 30.6* | -10.4 | -0.1 | -3.4 | 22.5
CCc1ccccc1N(C1=NCCCS1)S(=O)(=O)c1ccc(C(C)(C)C)cc1 | 7.5 | 0.0 | -11.8 | 0.5 | -11.1 | 66.0*
C#CCOCCOCCOCCNc1nc(N2CCN(C(=O)[C@H](C)n3cc(CCCN=C(N)N)nn3)CC2)nc(N2CCN(C(=O)[C@H](CCCCN)n3cc(CCCC)nn3)CC2)n1 | 88.7* | 10.2 | 14.2 | -4.1 | -9.5 | 4.9
Cc1ccsc1/C=N/n1c(-c2cccnc2)n[nH]c1=S | -0.8 | 34.6* | -9.0 | -7.2 | -11.7 | 15.2
Cc1ccc2nc(C)c(C(=O)O)cc2c1 | -5.4 | -2.7 | -6.5 | -6.8 | -5.8 | -7.4
Nc1ccc2c3c(cccc13)C(=O)N(c1ccccc1)C2=O | -15.0 | 1.8 | -0.6 | -3.3 | 162.5* | 8.5
O=C1CC(C(=O)NCc2ccccc2)C2(CCCC2)O1 (configuration not stated) | -4.9 | -5.3 | -14.2 | -1.1 | -12.6 | 65.1*
O=C1NCC(O)=C1C=Nc1ccccc1O | -7.9 | 2.4 | -11.8 | -2.9 | -14.8 | nt
Cc1nc(=O)c(-c2ccccc2)c(C)n1CCO | 14.2 | 3.2 | -9.6 | -9.2 | -8.2 | 6.0
O=C(Cc1ccc(Cl)cc1)NC(=S)Nc1ccccc1N1CCOCC1 | -1.4 | 0.1 | -7.5 | -5.6 | -14.4 | 62.2*
S=c1nc(-c2csc3c2CCCC3)[nH][nH]1 | -18.8 | -1.9 | -10.1 | -6.6 | -4.4 | 33.6
COc1cccc(N=Nc2c(N)[nH]n3c(=O)c4c(nc23)CCCC4)c1 | -2.5 | 3.1 | -5.8 | 8.7 | -12.4 | -9.6
C/C(=N\NC(=O)C(=O)Nc1cccc(Cl)c1C)c1ccncc1 | -10.7 | 1.2 | -4.6 | 3.1 | -6.8 | -9.1
CC(C)CNC(=O)c1ccc(Cl)c(N)c1 | -19.8 | 14.1 | -10.7 | 1.9 | -6.0 | -16.1
COc1ccc(C(=O)C(C)Oc2cccc(NC(=O)c3cccc([N+](=O)[O-])c3)c2)cc1 (configuration not stated) | 3.5 | 2.5 | -4.7 | -4.0 | 8.9 | 32.0
CC1CCCN(CC(=O)Nc2ccc(S(=O)(=O)NC3CCCCC3)cc2)C1 (configuration not stated) | 2.4 | 2.9 | -8.7 | -4.3 | 9.4 | 98.5*
COc1ccc(-n2cc(CNCc3cccnc3)c(-c3cccc(F)c3)n2)cc1 | -0.7 | 5.4 | 3.3 | -1.4 | -2.1 | 35.8
Brc1cc2c(cc1Br)OCCOCCOCCOCCO2 | -0.6 | -2.5 | 2.7 | -3.8 | 8.5 | -14.2
CN1CCC(N(C)C(=O)c2sc3cc(F)ccc3c2Cl)CC1 | 1.4 | 2.2 | -8.4 | -4.5 | -7.7 | 1.3
NC(=S)n1[nH]c(-c2ccc([N+](=O)[O-])cc2)c(N=Nc2cccc(Cl)c2)c1=O | 88.3* | 27.2 | 7.4 | -2.1 | 100.2* | 74.7*
SMILES | 14-3-3 Bad PPI | eIF4E 4G PPI | NCF1 inh | RBBP9 inhibitor | EBV gp42 inh | WT yeast gro inh
CCCN1C(=O)S/C(=C\c2ccc(N3CCOCC3)o2)C1=O | -17.9 | 19.8 | -230.0 | -3.7 | -256.8 | 0.1
COc1ccc(Nc2nc(C)c(-c3ccccc3)s2)cc1 | -2.4 | 2.0 | -1.8 | -1.4 | 2.2 | 66.0*
CC(C)n1nc(C(=O)Nc2cccc(S(=O)(=O)NCc3ccco3)c2)c2ccccc2c1=O | 0.6 | -12.1 | -33.0 | -10.6 | -17.8 | nt
O=C(c1sc2cc(F)ccc2c1Cl)N1CCN(c2ccccc2)CC1 | 3.7 | 3.6 | -6.7 | -7.9 | -3.4 | 65.5*
CC[n+]1c(/C=C/c2c[nH]c3ccccc23)ccc2cc(C)ccc21 | -19.4 | 32.0* | -167.8 | -22.9 | -204.9 | 76.5*
CC(=O)Nc1ncc(Cc2cccc(Cl)c2Cl)s1 | -4.7 | 1.4 | 3.8 | -10.8 | -5.7 | -2.7
O=C(O)[C@@H](c1ccccc1)N1Cc2ccccc2C1=O | 91.6* | 90.2* | -5.8 | 8.5 | -11.5 | 18.9
Cc1ccc(C)c(Sc2ccc(NC(=O)CCl)cc2)c1 | 6.2 | 0.4 | -5.5 | -3.1 | -4.0 | 68.8*
CCCCn1c(=O)[nH]c2nc3cc(N)ccc3nc2c1=O | -11.4 | 0.5 | -13.4 | 2.0 | 173.5* | -13.3
CC1(c2nnc(-c3ccccc3)o2)CC(c2ccncc2)=NO1 (configuration not stated) | 52.6 | 97.2* | 2.9 | nt | -5.9 | nt
CCOC(=O)C1=C(C)OC(N)=C(C#N)C1c1cc2ccccc2nc1N1CCCCC1 (configuration not stated) | 41.5 | -8.8 | 81.4* | -14.1 | 27.3 | 10.3
COc1ccc(Nc2nc(C(=O)N3CCc4ccccc4C3)cs2)cc1 | -9.1 | -1.1 | 6.3 | -6.5 | 12.8 | 75.3*
C#CCn1cc(/C=N/NC(=O)COc2cccc3cccnc23)c2ccccc21 | 92.1*[fluorescence artefact?] | 10.6 | 28.9 | -5.9 | -75.6 | 8.3
CCCN1CCC(=O)N([C@H](CSc2ccc(OC)cc2)c2ccccc2)CC1 | -6.3 | -1.7 | -15.8 | nt | -9.7 | nt
O=C(c1cccc(N2C(=O)C3CC=CCC3C2=O)c1)N1CCCCCC1 (configuration not stated) | -3.4 | -4.5 | 20.3 | -2.2 | -15.3 | -15.6
COc1nc(-c2ccccc2)ccc1-c1noc(COc2ccccc2)n1 | 82.2* | 0.5 | -66.8 | -6.9 | -13.8 | 20.1
CCOC(=O)C1(Cc2cccc(F)c2)CCN(C(=O)c2cnc(C)cn2)CC1 | 5.0 | 3.2 | -8.6 | -11.2 | -11.5 | 18.0
COc1ccc(C(=O)Oc2c(C)occc2=O)cc1OC | -13.5 | -12.6 | -14.0 | -8.8 | -18.8 | 14.3
O=C(/C=C/c1ccc(N2CCCCC2)c([N+](=O)[O-])c1)c1ccc(O)cc1 | 1.0 | -1.2 | -6.7 | 1.2 | 5.2 | 91.0*
Cc1ccc(SC(C)C(=O)Nc2cccc(N(C)S(C)(=O)=O)c2)cc1 (configuration not stated) | 75.4* | 1.6 | 1.2 | 2.3 | 5.3 | -4.4
O=C(CN1CCC(O)(c2cccc(F)c2)CC1)NCCc1c[nH]c2ccccc12 | -0.6 | 1.7 | -0.1 | -4.3 | -9.6 | nt
Cc1cccc2c(C(=O)N3CCN(C(=O)c4ccco4)CC3)cc(-c3cccc(Br)c3)nc12 | -1.1 | 5.2 | -38.5 | -15.4 | -7.8 | 81.3*
COc1ncnc2c1NC1=C(S2)C(=NCCC(=O)O)CC(C)(C)C1 | -7.8 | 5.3 | -22.3 | -9.8 | 139.5* | 0.3
